“And” between values parts separate entries of the source, which are not always exact repeats. Equal entries are not always repeated. The source made the active and inactive calls. The calls are words filed in the database; no cut-off is given here.
Columns and labels:
Rattus norvegicus [1] = experiment: The antihypertensive activity as percentage fall in systolic blood pressure in spontaneously hypertensive rats after a period of 4 hr for a dose of 75 mg/kg po; NS=Not significant; type: functional, organism-based; set-up: dose 75 mg/kg; details: Artery
Method in brief: (§1)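 Male Okamoto-Aoki SHR, trained, in groups of four matched for systolic pressure, with a concurrent vehicle control group. Oral dosing on two consecutive mornings, in water as solution or suspension at 0.1 mL/10 g. On day 2 rats were restrained at 30.0 ± 1.0 °C. Tail-cuff systolic pressure, four traces per rat, read at each hour. Per cent fall versus control; 1-tail t test, p ≤ 0.05.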

[2] = (§2) Distribution coefficient between 1-Octanol and phosphate buffer at pH7.4; type: physicochemical; details: 1-octanol/phosphate buffer, pH 7.4
Method in brief: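 Octanol/buffer distribution measured at pH 7.4 in phosphate with sodium chloride. Either HPLC (0.004 M) or shake flask.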

Rattus norvegicus [3] = experiment: The antihypertensive activity as percentage fall in systolic blood pressure in spontaneously hypertensive rats after a period of 1 hr for a dose of 50 mg/kg po
Rattus norvegicus [4] = experiment: The antihypertensive activity as percentage fall in systolic blood pressure in spontaneously hypertensive rats after a period of 2 hr for a dose of 75 mg/kg po; NS=Not significant; type: functional, organism-based; set-up: dose 75 mg/kg; details: Artery; method in brief: as §1
Rattus norvegicus [5] = experiment: The antihypertensive activity as percentage fall in systolic blood pressure in spontaneously hypertensive rats after a period of 3 hr for a dose of 75 mg/kg po; NS=Not significant; type: functional, organism-based; set-up: dose 75 mg/kg; details: Artery; method in brief: as §1
Rattus norvegicus [6] = experiment: Antihypertensive activity as percentage fall in systolic blood pressure in spontaneously hypertensive rats after a period of 3 h for a dose of 50 mg/kg; type: functional, organism-based; set-up: dose 50 mg/kg; details: Artery
Method in brief: (§3)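 Male Okamoto-Aoki SHR, trained, in groups of four matched for mean systolic pressure; one group per run received water vehicle. Oral dosing in water (0.1 mL per 10 g) on two consecutive mornings. After the day-2 dose, rats were restrained at 30.0 ± 1.0 °C. Systolic pressure was read by tail cuff (inflated to 300 mmHg, first pulse) at 1–4 h. % fall is versus the untreated control group, by 1-tail t test (p ≤ 0.05).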

Rattus norvegicus [7] = experiment: Antihypertensive activity as percentage fall in systolic blood pressure in spontaneously hypertensive rats after a period of 4 hr for a dose of 50 mg/kg; type: functional, organism-based; set-up: dose 50 mg/kg; details: Artery; method in brief: as §3
Rattus norvegicus [8] = experiment: The antihypertensive activity as percentage fall in systolic blood pressure in spontaneously hypertensive rats after a period of 3 hr for a dose of 100 mg/kg po; type: functional, Artery; method in brief: as §3
Rattus norvegicus [9] = experiment: The antihypertensive activity as percentage fall in systolic blood pressure in spontaneously hypertensive rats after a period of 2 hr for a dose of 100 mg/kg po; type: functional, Artery; method in brief: as §3
Rattus norvegicus [10] = experiment: The antihypertensive activity as percentage fall in systolic blood pressure in spontaneously hypertensive rats after a period of 4 hr for a dose of 100 mg/kg po; NS=Not significant; type: functional, organism-based; set-up: dose 100 mg/kg; details: Artery; method in brief: as §3
Rattus norvegicus [11] = experiment: The antihypertensive activity as percentage fall in systolic blood pressure in spontaneously hypertensive rats after a period of 1 hr for a dose of 100 mg/kg po; type: functional, Artery; method in brief: as §3
Rattus norvegicus [12] = experiment: Antihypertensive activity as percentage fall in systolic blood pressure in spontaneously hypertensive rats after a period of 2 hr for a dose of 50 mg/kg; type: functional, organism-based; set-up: dose 50 mg/kg; details: Artery; method in brief: as §3
Rattus norvegicus [13] = experiment: Antihypertensive activity as percentage fall in systolic blood pressure in spontaneously hypertensive rats after a period of 1 hr for a dose of 50 mg/kg po; type: functional, organism-based; set-up: dose 50 mg/kg; details: Artery; method in brief: as §3
[14] = as §2; type: physicochemical; details: 1-octanol/phosphate buffer, pH 7.4; remark: listed apart in the source
Canis familiaris [15] = experiment: Percent inhibition of the pressor responses to 7.5 ug/kg iv phenylephrine in pentobarbital-anesthetized dogs for a dose of 0.1 mg/kg; type: functional; details: Canis lupus familiaris
Method in brief: (§4)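 Pentobarbital-anesthetized dogs (35 mg/kg iv) with femoral arterial pressure recording. Epinephrine (1 μg/kg), norepinephrine (0.75 μg/kg) and phenylephrine (7.5 μg/kg) iv challenges were given about every 10 min before and after rising iv test doses, which were spaced 90 min apart. Value is % inhibition of the pressor response.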

Canis familiaris [16] = experiment: Change in mean arterial pressure in anesthetized dogs for a dose of 0.1 mg/kg; type: functional, Canis lupus familiaris, Artery
Method in brief: (§5)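 Dogs anesthetized with sodium pentobarbital (35 mg/kg iv), femoral artery cannulated for pressure, ECG-triggered heart rate, femoral vein for dosing. Rising iv doses were given 90 min apart, and each dose is the full dose, not cumulative. Value is the maximal mean arterial pressure change 10–15 min after each dose, two dogs per compound, ±3 mmHg. Saline served as control.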

Canis familiaris [17] = experiment: Percent inhibition of the pressor responses to 1 ug/kg iv Epinephrine in pentobarbital-anesthetized dogs for a dose of 0.1 mg/kg; type: functional; details: Canis lupus familiaris
Method in brief: (§6)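 Dogs anesthetized with sodium pentobarbital 35 mg/kg iv; femoral artery cannulated for blood pressure, femoral vein for dosing. Epinephrine 1 μg/kg iv given at about 10-min intervals before and after increasing test doses. Test doses given iv at 90-min intervals. Result is per cent inhibition of the pressor response.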

Rattus norvegicus [18] = experiment: Antihypertensive activity as percentage fall in systolic blood pressure in spontaneously hypertensive rats after a period of 1 hr for a dose of 50 mg/kg; type: functional, Artery; method in brief: as §3
Canis familiaris [19] = experiment: Percent inhibition of the pressor responses to 1 ug/kg iv Epinephrine in pentobarbital-anesthetized dogs for a dose of 1 mg/kg; type: functional; details: Canis lupus familiaris; method in brief: as §4
Canis familiaris [20] = experiment: Percent inhibition of the pressor responses to 7.5 ug/kg iv phenylephrine in pentobarbital-anesthetized dogs for a dose of 1 mg/kg; type: functional; details: Canis lupus familiaris; method in brief: as §4
Canis familiaris [21] = experiment: Change in mean arterial pressure in anesthetized dogs for a dose of 1 mg/kg; type: functional, Canis lupus familiaris, Artery; method in brief: as §5
Rattus norvegicus [22] = experiment: Percentage fall in systolic blood pressure in spontaneously hypertensive rats after 2 hr following 50 mg/kg p.o.; type: functional, Artery; details: route oral; method in brief: as §3
Canis familiaris [23] = experiment: Change in mean arterial pressure in anesthetized dogs for a dose of 10 mg/kg; type: functional, Canis lupus familiaris, Artery; method in brief: as §5
Canis familiaris [24] = experiment: Percent inhibition of the pressor responses to 0.75 ug/kg iv norepinephrine in pentobarbital-anesthetized dogs for a dose of 10 mg/kg; type: functional; details: Canis lupus familiaris; method in brief: as §4
Canis familiaris [25] = experiment: Percent inhibition of the pressor responses to 0.75 ug/kg iv norepinephrine in pentobarbital-anesthetized dogs for a dose of 1 mg/kg; type: functional; details: Canis lupus familiaris; method in brief: as §4
Canis familiaris [26] = experiment: Percent inhibition of the pressor responses to 0.75 ug/kg iv norepinephrine in pentobarbital-anesthetized dogs for a dose of 5.0 mg/kg; type: functional; details: Canis lupus familiaris; method in brief: as §4
Rattus norvegicus [27] = experiment: Percentage fall in systolic blood pressure in spontaneously hypertensive rats after 3 h following 50 mg/kg p.o.; type: functional, Artery; details: route oral; method in brief: as §3
Canis familiaris [28] = experiment: Percent inhibition of the pressor responses to 7.5 ug/kg iv phenylephrine in pentobarbital-anesthetized dogs for a dose of 10 mg/kg; type: functional; details: Canis lupus familiaris; method in brief: as §4
Canis familiaris [29] = experiment: Percent inhibition of the pressor responses to 1 ug/kg iv Epinephrine in pentobarbital-anesthetized dogs for a dose of 10 mg/kg; type: functional; details: Canis lupus familiaris; method in brief: as §6
Rattus norvegicus [30] = experiment: Antihypertensive activity as percentage fall in systolic blood pressure in spontaneously hypertensive rats after a period of 4 hr for a dose of 50 mg/kg po; type: functional, Artery; method in brief: as §3
Rattus norvegicus [31] = experiment: Antihypertensive activity as percentage fall in systolic blood pressure in spontaneously hypertensive rats after a period of 3 hr for a dose of 25 mg/kg po.; NS=Not significant; type: functional, organism-based; set-up: dose 25 mg/kg; details: Artery; method in brief: as §3
Rattus norvegicus [32] = experiment: Antihypertensive activity as percentage fall in systolic blood pressure in spontaneously hypertensive rats after a period of 4 hr for a dose of 25 mg/kg po.; NS=Not significant; type: functional, organism-based; set-up: dose 25 mg/kg; details: Artery; method in brief: as §3
Rattus norvegicus [33] = experiment: Antihypertensive activity as percentage fall in systolic blood pressure in spontaneously hypertensive rats after a period of 2 hr for a dose of 25 mg/kg po.; NS=Not significant; type: functional, organism-based; set-up: dose 25 mg/kg; details: Artery; method in brief: as §3

O=C1NC(Cc2ccccc2)C2(CCN(CCc3c[nH]c4ccccc34)CC2)O1 (centres undefined)
Decrease in blood pressure (Rattus norvegicus [1]): inactive
logD [2]: 2.68
Decrease in blood pressure (Rattus norvegicus [3]): 13%
Decrease in blood pressure (Rattus norvegicus [4]): inactive
Decrease in blood pressure (Rattus norvegicus [5]): inactive

CC1NC(=O)OC12CCN(CC(O)C1COc3ccccc3O1)CC2 (centres undefined)
Decrease in blood pressure (Rattus norvegicus [6]): Not significant
Decrease in blood pressure (Rattus norvegicus [7]): Not significant
Decrease in blood pressure (Rattus norvegicus [8]): 14%
Decrease in blood pressure (Rattus norvegicus [9]): 15%
Decrease in blood pressure (Rattus norvegicus [10]): inactive
Decrease in blood pressure (Rattus norvegicus [11]): 15%
Decrease in blood pressure (Rattus norvegicus [12]): Not significant
Decrease in blood pressure (Rattus norvegicus [13]): Not significant
logD [14]: 1.21

Cc1ccc(N(CC2=NCCN2)c2cccc(O)c2)cc1 [PHENTOLAMINE]
inhibition in vivo at 0.1 mg/kg (Canis familiaris [15]): 42%
MAP (Canis familiaris [16]): -9 mmHg
inhibition in vivo at 0.1 mg/kg (Canis familiaris [17]): 41%
Decrease in blood pressure (Rattus norvegicus [18]): 37%
inhibition in vivo at 1 mg/kg (Canis familiaris [19]): > 100%
inhibition in vivo at 1 mg/kg (Canis familiaris [20]): 86%
MAP (Canis familiaris [21]): -11 mmHg
Decrease in blood pressure (Rattus norvegicus [22]): 30%
MAP (Canis familiaris [23]): -33 mmHg
inhibition in vivo at 10 mg/kg (Canis familiaris [24]): > 100%
inhibition in vivo at 1 mg/kg (Canis familiaris [25]): > 100%
logD [14]: 0.82
inhibition in vivo at 5 mg/kg (Canis familiaris [26]): > 100%
Decrease in blood pressure (Rattus norvegicus [27]): 19%
inhibition in vivo at 10 mg/kg (Canis familiaris [28]): 100%
inhibition in vivo at 10 mg/kg (Canis familiaris [29]): > 100%
Decrease in blood pressure (Rattus norvegicus [30]): 16%

COc1ccccc1OCC(O)CN1CCC2(CC1)CN(C)C(=O)O2 (centres undefined)
Decrease in blood pressure (Rattus norvegicus [31]): inactive
Decrease in blood pressure (Rattus norvegicus [18]): 15%
Decrease in blood pressure (Rattus norvegicus [12]): Not significant
logD [14]: 0.96
Decrease in blood pressure (Rattus norvegicus [32]): inactive
Decrease in blood pressure (Rattus norvegicus [27]; 50 mg/kg): 19% and 7%
Decrease in blood pressure (Rattus norvegicus [33]): inactive
Decrease in blood pressure (Rattus norvegicus [30]): 9%

From ChEMBL document CHEMBL1121744, “Synthesis and antihypertensive activity of a series of 8-substituted 1-oxa-3,8-diazaspiro[4.5]decan-2-ones” (J Med Chem, 1981)
